Results from the M2OR odorant receptor database.

How the values were obtained:
Conditions in all cases: stereoisomer not certain
UniProt L7MU75 = target: T1, UniProt L7MU75
T1 sequence (whole entry): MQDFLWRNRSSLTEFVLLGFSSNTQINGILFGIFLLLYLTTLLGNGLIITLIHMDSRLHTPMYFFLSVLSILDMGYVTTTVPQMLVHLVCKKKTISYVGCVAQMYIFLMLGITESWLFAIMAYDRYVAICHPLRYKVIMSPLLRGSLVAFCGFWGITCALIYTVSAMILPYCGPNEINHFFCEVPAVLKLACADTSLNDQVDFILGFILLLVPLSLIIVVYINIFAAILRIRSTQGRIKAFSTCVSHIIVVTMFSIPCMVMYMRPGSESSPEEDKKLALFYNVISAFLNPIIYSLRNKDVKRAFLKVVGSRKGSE
How it was run: (§1)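 Assay methods differ from source to source, frequently being transient luciferase assays in mammalian cell lines. For each receptor–molecule pair, the label responsive (active) applies when the original authors judged the measured signal statistically different from baseline, and non-responsive (inactive) applies otherwise.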

UniProt L7N210 = target: T2, UniProt L7N210
T2 sequence (whole entry): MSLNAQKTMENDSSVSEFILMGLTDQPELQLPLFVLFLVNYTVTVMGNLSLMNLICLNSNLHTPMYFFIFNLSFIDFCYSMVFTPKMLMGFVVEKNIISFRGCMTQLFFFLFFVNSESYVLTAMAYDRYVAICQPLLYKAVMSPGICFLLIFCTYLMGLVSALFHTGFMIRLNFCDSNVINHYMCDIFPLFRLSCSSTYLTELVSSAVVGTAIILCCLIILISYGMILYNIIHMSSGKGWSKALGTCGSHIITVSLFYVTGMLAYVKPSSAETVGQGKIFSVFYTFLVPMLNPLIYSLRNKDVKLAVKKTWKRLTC
How it was run: as §1

UniProt Q3KPB0 = target: T3, UniProt Q3KPB0
T3 sequence (whole entry): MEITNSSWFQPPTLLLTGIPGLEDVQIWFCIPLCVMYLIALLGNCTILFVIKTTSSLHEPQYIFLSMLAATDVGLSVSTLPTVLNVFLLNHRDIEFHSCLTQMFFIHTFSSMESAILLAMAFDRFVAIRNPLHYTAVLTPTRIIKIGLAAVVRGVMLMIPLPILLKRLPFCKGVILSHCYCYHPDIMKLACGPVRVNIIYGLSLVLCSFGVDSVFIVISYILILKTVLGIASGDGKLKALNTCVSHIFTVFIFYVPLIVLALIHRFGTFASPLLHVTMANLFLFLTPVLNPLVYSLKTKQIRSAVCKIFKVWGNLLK
How it was run: as §1

UniProt Q3U0P3 = target: T4, UniProt Q3U0P3
T4 sequence (whole entry): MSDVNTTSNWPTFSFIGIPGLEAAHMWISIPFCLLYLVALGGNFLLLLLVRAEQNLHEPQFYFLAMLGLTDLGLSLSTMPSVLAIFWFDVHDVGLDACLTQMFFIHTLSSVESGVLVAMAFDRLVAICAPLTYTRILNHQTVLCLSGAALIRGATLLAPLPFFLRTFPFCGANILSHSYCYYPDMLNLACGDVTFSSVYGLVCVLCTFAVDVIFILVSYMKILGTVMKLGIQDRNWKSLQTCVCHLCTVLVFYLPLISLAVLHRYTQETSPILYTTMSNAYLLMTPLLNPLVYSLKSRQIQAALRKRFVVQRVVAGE
How it was run: as §1

UniProt Q7TQU8 = target: T5, UniProt Q7TQU8
T5 sequence (whole entry): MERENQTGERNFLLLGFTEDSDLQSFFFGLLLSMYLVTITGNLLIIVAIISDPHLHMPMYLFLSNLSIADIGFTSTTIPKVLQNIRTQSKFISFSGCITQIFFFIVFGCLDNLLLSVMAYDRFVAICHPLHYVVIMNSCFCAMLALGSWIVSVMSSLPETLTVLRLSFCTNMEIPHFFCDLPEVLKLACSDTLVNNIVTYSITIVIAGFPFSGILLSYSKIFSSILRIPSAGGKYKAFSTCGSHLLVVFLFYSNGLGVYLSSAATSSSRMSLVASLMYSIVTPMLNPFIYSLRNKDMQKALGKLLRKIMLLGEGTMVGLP
How it was run: as §1

UniProt Q7TQV4 = target: T6, UniProt Q7TQV4
T6 sequence (whole entry): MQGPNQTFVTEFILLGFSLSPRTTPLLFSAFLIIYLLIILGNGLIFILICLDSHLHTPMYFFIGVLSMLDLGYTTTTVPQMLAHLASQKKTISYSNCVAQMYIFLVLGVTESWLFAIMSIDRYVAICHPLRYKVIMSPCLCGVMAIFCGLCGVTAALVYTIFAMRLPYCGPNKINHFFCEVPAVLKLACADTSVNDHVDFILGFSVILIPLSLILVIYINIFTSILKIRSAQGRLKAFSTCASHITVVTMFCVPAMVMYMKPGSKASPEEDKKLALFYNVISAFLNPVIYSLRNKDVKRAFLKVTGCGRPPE
How it was run: as §1

Measured: odorant receptor agonist call

CCOC(=O)CC(C)C
not listed: UniProt Q7TQV4
inactive: all other assays above

C=CC(=C)CCC=C(C)C
not listed: UniProt Q7TQV4
inactive: all other assays above

CCc1ccc(O)cc1
active: UniProt L7N210
not listed: UniProt Q7TQV4
inactive: all other assays above

C1CCOCC1
not listed: UniProt Q7TQV4
inactive: all other assays above

Cc1c(C)c(C)c(C=O)c(C)c1C
active: UniProt L7N210
not listed: UniProt Q7TQV4
inactive: all other assays above

CCc1ccccc1O
not listed: UniProt Q7TQV4
inactive: all other assays above

C=C(CC)CCCC(C)(C)O
not listed: UniProt Q7TQV4
inactive: all other assays above

C=C(C)C1CC=C(C)CC1 (configuration not stated)
not listed: UniProt Q7TQV4
inactive: all other assays above

CCCCCC(C=O)=Cc1ccccc1
not listed: UniProt Q7TQV4
inactive: all other assays above

C=CC(=C)CCC=C(C)CCC=C(C)C
not listed: UniProt Q7TQV4
inactive: all other assays above

CC1CC=CCCCCCCCCCC(=O)C1 (configuration not stated)
not listed: UniProt Q7TQV4
inactive: all other assays above

O=C([O-])CCCCCCCC(=O)[O-].[H+].[H+]
not listed: UniProt Q7TQV4
inactive: all other assays above

CC(=O)OCCc1ccccc1
active: UniProt L7N210
not listed: UniProt Q7TQV4
inactive: all other assays above

CCCCCC(C)O (configuration not stated)
not listed: UniProt Q7TQV4
inactive: all other assays above

CCCCCC(=Cc1ccccc1)C(OC)OC
not listed: UniProt Q7TQV4
inactive: all other assays above

COC(OC)c1ccccc1
not listed: UniProt Q7TQV4
inactive: all other assays above

CCCCCCC(C=O)=Cc1ccccc1
not listed: UniProt Q7TQV4
inactive: all other assays above

CC(=O)OCc1ccccc1
inactive: all assays above

CCCCCCOC(C)=O
inactive: all assays above

CCc1occc(=O)c1O
active: UniProt L7MU75 | UniProt L7N210
inactive: UniProt Q3KPB0 | UniProt Q3U0P3 | UniProt Q7TQU8

O=C(c1ccccc1)c1ccccc1
active: UniProt L7MU75
inactive: all other assays above

CCCCCC(=O)CC
inactive: all assays above

CC12CCC(CC1=O)C2(C)C (configuration not stated)
inactive: all assays above

OCC=Cc1ccccc1
active: UniProt L7N210
not listed: UniProt Q7TQV4
inactive: all other assays above

Cc1ccc(OC(=O)C(C)C)cc1
not listed: UniProt Q7TQV4
inactive: all other assays above

CCOC(=O)C(C)C
inactive: all assays above

CCCCCCCCC(=O)O
inactive: all assays above

CC1(C)CC(=O)CC(=O)C1
not listed: UniProt Q7TQV4
inactive: all other assays above

CCCCCCCCS
inactive: all assays above

CCCCCCCCCS
inactive: all assays above

CCCCCCCCCC(=O)[O-].[H+]
inactive: all assays above

CCCCCCC(C)=O
inactive: all assays above

CCCCCCCCCCO
inactive: all assays above

COc1cc(C(=O)O)ccc1O
inactive: all assays above

CCCCCCCCO
inactive: all assays above

CC(=O)Oc1ccccc1
inactive: all assays above

CCCCC(=O)CC
inactive: all assays above

CCCCCCCC(C)=O
inactive: all assays above

CCCCCOC(=O)CCCCC
inactive: all assays above

CCCCC(C)=O
inactive: all assays above

c1ccccc1
inactive: all assays above

C=CC(=O)CCCCC
not listed: UniProt Q7TQV4
inactive: all other assays above

C=C(C)C1CCC(C)C(=O)C1 (configuration not stated)
inactive: all assays above

CCSSCC
not listed: UniProt Q7TQV4
inactive: all other assays above

CCCCCC1=C(C)CCC1=O
inactive: all assays above
